From PubChem BioAssay
Sampled rows, rich in hits. Any-hit rate of the full collection: about 2.9%.
Dynein cargo inh: dynein cargo transport inhibition. 3617.4 mouse cells, GR-EGFP nuclear translocation imaging; test concentration mostly 20 µM; stimulated with dexamethasone, 1 µM; stronger effect = lower value. z-score, hits read low. hit rate 0.47% among 220,000. AID 1381;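 active means plate z-score of nuclear minus cytoplasmic receptor signal below a set negative limit, without overly bright fluorescence or cell loss, cut at about -3.5 in these data, passing the limit was not always enough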;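 further: z-score of nuclear minus cytoplasmic ring GR-EGFP intensity difference per well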
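Schedule: 48 h induction, then 1 h compound, then 30 min agonist, 37 °C. Buffer or medium: tetracycline-free induction medium containing charcoal-stripped FBS. Reagent: 1.0 µM final dexamethasone stimulus. Evaluation: nuclear versus cytoplasmic GR-EGFP signal, averaged per well. Signal: high-content fluorescence imaging after fixation.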
MEKK2wt PB1 HTS: raises or lowers MEK5 binding to wildtype human MEKK2 PB1 domain; Q9Y2U5; bead flow cytometry, Alexa488-MEK5 binding to MEKK2 WT; actives lie on both sides; binding response (% of control), % at 10 µM; hit rate 1.1% among 290,000; in the data active means binding response below about 67% or above about 130%; inconclusive means no clear call, values can overlap the other calls; inactive means in between
ATG4B inh: blocks human ATG4B protease cleavage of LC3 substrate. Q9Y4P1. ATG4B cleavage of LC3-PLA2, NBD-HPC fluorescence, 1 h. inhibition, % at 8.33 µM. hit rate 0.51% among 340,000. AID 504462; in the data active means inhibition above about 40%
Beta2AR agonist: human beta-2 adrenergic receptor agonism by FAP | P07550 | Am2.2-beta2AR cells, FAP receptor internalization, flow cytometry | response, % (test concentration not listed) | hit rate 0.43% among 340,000 | AID 504454;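 active means response above a set limit, near 3 SD of response in nonfluorescent compounds, cut at about 42% in these data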
MEKK3 PB1 HTS: raises or lowers MEK5 binding to the human MEKK3 PB1 domain; bead-based flow cytometry, Alexa488-MEK5 binding to MEKK3; actives lie on both sides; 0 = blocked by unlabeled MEK5, 100 = vehicle; binding response (% of control), % at 10 µM; hit rate 1.4% among 290,000; AID 1529;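 active means binding response more than 3 SD above or below the average of its plate-row segment, actives on both sides; inconclusive means wells at one plate position flagged as instrument error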;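 further: Alexa488 bead fluorescence after subtracting the streptavidin-only scavenger bead signal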
Target sequence (Q99759 whole entry, looked up, the tested form may be a part): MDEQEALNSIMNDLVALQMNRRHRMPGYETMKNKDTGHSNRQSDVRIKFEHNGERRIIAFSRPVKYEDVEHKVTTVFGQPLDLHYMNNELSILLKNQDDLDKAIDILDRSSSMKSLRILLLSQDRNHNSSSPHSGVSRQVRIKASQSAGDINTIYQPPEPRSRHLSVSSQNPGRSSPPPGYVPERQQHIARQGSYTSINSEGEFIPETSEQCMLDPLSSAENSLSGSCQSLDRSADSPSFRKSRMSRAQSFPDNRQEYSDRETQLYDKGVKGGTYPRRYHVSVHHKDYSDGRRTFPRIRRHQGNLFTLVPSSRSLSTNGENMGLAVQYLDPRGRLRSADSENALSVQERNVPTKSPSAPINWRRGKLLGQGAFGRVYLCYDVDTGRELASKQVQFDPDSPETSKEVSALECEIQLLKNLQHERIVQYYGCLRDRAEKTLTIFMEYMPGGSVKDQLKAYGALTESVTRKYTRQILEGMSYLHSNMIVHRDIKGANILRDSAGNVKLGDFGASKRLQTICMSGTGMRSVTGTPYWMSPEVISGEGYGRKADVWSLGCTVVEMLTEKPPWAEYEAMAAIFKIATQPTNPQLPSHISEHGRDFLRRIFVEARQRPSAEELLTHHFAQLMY
MEKK2 mut-MEK5: signal of MEK5 binding to mutant human MEKK2 PB1 domain; bead flow cytometry, Alexa488-MEK5 binding to MEKK2 mutant; percent response, % at 10 µM; hit rate 0.35% among 290,000; AID 1530; in the data active means percent response above about 24%, passing the limit was not always enough
Dynein inh conf: dynein cargo transport inhibition, confirmation | shares compounds with Dynein cargo inh | 3617.4 GR-EGFP nuclear translocation imaging, dexamethasone-induced | calls only at 20 µM | hit rate 69% among 1,000;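 active means inhibition of receptor movement into the nucleus at or above a set limit in both runs, with normal cell brightness and cell count; inconclusive means limit reached in only one run, brightness and count normal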;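 further: dexamethasone at 1 µM final in well for 30 min; nuclear minus cytoplasmic GR-EGFP mean intensity difference in channel 2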
* hit, by the source's call; i = inactive; u = inconclusive; x = no result shown; + = active, no number.

SMILES | Dynein cargo inh | MEKK2wt PB1 HTS | ATG4B inh | Beta2AR agonist | MEKK3 PB1 HTS | MEKK2 mut-MEK5 | Dynein inh conf
Cc1[nH]c2ccccc2c1/C=N/Nc1ccc([N+](=O)[O-])cc1 | -3.9 | 24* | 4 | -275 | 91 | 43 | i
CN(C(=O)CCl)C1CCCc2ccccc21 (stereo unspecified) | -7.6* | 93 | -1 | 15 | 92 | -9 | +
OC1CCN(C(=S)Nc2ccc(Oc3ccccc3)cc2)CC1 | 0.39 | 101 | -3 | -23 | 108 | 0 | x
CCc1cc2ccccc2nc1Cl | 0.29 | 93 | -7 | -2 | 102 | -6 | x
Cc1ccc(NC(=O)C2CC(Cl)=CCC2C(=O)O)c([N+](=O)[O-])c1 (stereo unspecified) | 0.41 | 89 | -6 | 4 | 94 | -10 | x
S=c1sc2c(Cl)ncnc2n1-c1ccccc1 | -4* | 93 | -2 | 103* | 99 | -15 | +
COCCN(C(=S)Nc1cccc(C)c1)C(C)c1cccs1 (stereo unspecified) | 0.061 | 107 | -5 | 1 | 117 | 1 | x
CCOC(=O)/C(=C\c1cn(C)c2ccccc12)[N+](=O)[O-] | -3.7* | 104 | -4 | 16 | 103 | 2 | +
CC1=CC(C)(C)n2c(O)c(N=NC(N)=S)c3c(C)ccc1c32 | 0.22 | 107 | -4 | -15 | 101 | 14 | x
CC(C)c1ccc(CN2CCN(C(=O)CCl)CC2)cc1 | -5.9* | 108 | 2 | 3 | 107 | -3 | +
CC(C)C(=O)N1CCN(c2ccc(NC(=O)c3ccc([N+](=O)[O-])o3)cc2)CC1 | -3.1 | 92 | -9 | 4 | 96 | -4 | x
O=C1C(Cl)=C(NCCN2CCCCC2)C(=O)c2ccccc21 | -4.2* | 100 | 6 | 18 | 107 | -1 | +
O=C(Nc1ccccc1)C1=C(O)CC(c2ccoc2)CC1=Nc1ccccc1 (stereo unspecified) | -4.2* | 85 | 2 | -14 | 87 | -6 | i
N#Cc1ccccc1NC(=O)COC(=O)c1c[nH]c2ccccc12 | x | x | 6 | -2 | x | x | x
COC(=O)c1cc(=O)n(CCc2ccccc2F)c(=Nc2ccc(F)c(Cl)c2)s1 | -4* | 106 | -5 | 13 | 109 | 8 | +
CC(C)C(=O)N1CCN(c2ccc(NC(=O)c3ccc([N+](=O)[O-])o3)cc2Cl)CC1 | -4.2* | 99 | -13 | 38 | 100 | 2 | +
CCc1cc(=O)oc2cc(OCC(=O)N3CCC[C@H]3C(=O)O)ccc12 | x | 103 | -15 | 3 | 102 | 4 | x
Cc1cccc(NC(=O)c2ccccc2NC(=O)c2ccco2)c1 | x | 114 | -5 | 3 | 108 | 8 | x
COC(C/C=C/C(=O)COCc1ccccc1)OC | -5.7* | 101 | -2 | 14 | 108 | 6 | +
CNC(=O)c1nnsc1S(=O)c1ccc(Cl)cc1 (stereo unspecified) | -5* | 100 | -3 | 2 | 101 | -2 | +
CC(C)Cc1nc2oc3c(Cl)ncnc3c2c2c1CCCC2 | -5.7* | 101 | -8 | 25 | 96 | 2 | +
COc1ccc(N2CCN(c3nc4cc(C)ccc4cc3C=O)CC2)cc1 | x | 92 | -1 | 1 | 102 | -5 | x
COc1cccc(CNC(=O)COC(=O)c2nn(C)c(=O)c3ccccc23)c1 | x | x | 3 | -4 | x | x | x
Cc1cc(C)c2c(=O)n(CC(=O)N3CCC(N4CCCCC4)CC3)sc2n1 | -4.2* | 113 | -8 | -4 | 105 | 9 | i
c1ccc2c(c1)ccc1ccccc12 | x | x | -10 | -2 | x | x | x
SMILES | Dynein cargo inh | MEKK2wt PB1 HTS | ATG4B inh | Beta2AR agonist | MEKK3 PB1 HTS | MEKK2 mut-MEK5 | Dynein inh conf
C[C@H](CO)N1C[C@H](C)[C@@H](CN(C)CC2CCCCC2)Oc2c(NS(=O)(=O)c3ccc(F)cc3)cccc2C1=O | x | x | -5 | -2 | x | x | x
COC(=O)NC(=C(Cl)Cl)S(=O)(=O)c1ccccc1 | -5.8* | 105 | 5 | 12 | 104 | 6 | +
CCOC(=O)C1(CCCc2ccccc2)CCN(C(=O)C2=C(C)OCCO2)CC1 | -3.5* | 104 | 2 | 2 | 102 | 2 | u
Cc1onc(-c2c(Cl)cccc2Cl)c1-c1nc2cc(Cl)ccc2c(=O)o1 | -4.1* | 97 | 0 | 8 | 101 | -3 | +
O=C(CCl)Nc1ccc(N2CCCCCC2)cc1 | -6* | 110 | 4 | 4 | 102 | 0 | +
CCOC(=O)c1c(-c2ccc(C)o2)csc1NC(=O)CN1CCCCC1 | -4.6* | 109 | 11 | 7 | 103 | -4 | i
Cc1ccc(CN=Cc2[nH]c3ccc(Br)c(Cl)c3c2O)cc1 | -4.3 | 93 | 22 | -231 | 97 | -2 | +
CC[C@H]1CC2CN3CCc4c([nH]c5c([C@H]6C[C@H]7[C@H](CC)CN(C)[C@@H](Cc8c6[nH]c6ccccc86)[C@H]7C(=O)OC)c(OC)ccc45)C(C(=O)OC)(C2)C13 | x | 113 | x | x | 106 | 6 | x
COc1cc(OC)nc(-n2ncc(Br)c(Br)c2=O)n1 | -3.5* | 90 | -1 | 25 | 85 | -3 | +
O=C(Nc1ccc(N2CCOCC2)c(Cl)c1)c1ccc([N+](=O)[O-])o1 | -4.5* | 94 | -5 | 30 | 99 | -5 | +
Cc1[nH]c(=S)c(C#N)c2c1CCCC2 | 0.17 | 103 | -1 | -9 | 101 | -10 | x
COCCn1c(=O)[nH]c2cc(C(=O)NCCN3CCN(c4cccc(Cl)c4)CC3)ccc2c1=O | -0.8 | 106 | -12 | -8 | 99 | 6 | x
CCOC(=O)CSC1=NC(=O)/C(=C\c2ccc(Cl)cc2)S1 | -4.1* | 98 | -3 | 23 | 100 | -1 | i
O=C(CN1CCCC(O)C1)N1c2ccccc2Sc2ccc(C(F)(F)F)cc21 (stereo unspecified) | 3.1 | 105 | -4 | 0 | 108 | 5 | x
CCCn1c(SCC(=O)Nc2ccc(Cl)cc2F)nc(O)cc1=O | x | x | -7 | 12 | x | x | x
O=C(C=Cc1ccc(Cl)s1)c1ccc(Cl)s1 | x | x | 7 | 8 | x | x | x
Cc1ccc(SC(=O)c2c(C)noc2-c2cc(C)on2)cc1 | -5.1* | 100 | -1 | 5 | 96 | -7 | +
CC(NC(=O)COC(=O)c1ccc2c(c1)S(=O)(=O)N=C1CCCCCN12)C12CC3CC(CC(C3)C1)C2 (stereo unspecified) | -0.58 | 109 | -7 | -9 | 105 | 19 | x
Cc1ccc(SC(=O)c2c([N+](=O)[O-])c(C)nn2C)cc1 | -4.2* | 101 | -5 | 24 | 102 | -5 | +
Cn1ncc(S(=O)(=O)Cc2ccccc2)c(Cl)c1=O | -5.2* | 90 | -4 | -13 | 85 | -20 | +
